# Data: ChEMBL document CHEMBL4118021, “Studies of TAK1-centered polypharmacology with novel covalent TAK1 inhibitors” (Bioorg Med Chem, 2017)
# What was measured:
# Type in all cases: cell-based
# [1] = biological target: T1, Serine/threonine-protein kinase Chk1 (Homo sapiens) (UniProt O14757); assay: Inhibition of CHK1 in human SKCO1 cells at 1 uM after 4 hrs using biotin labeled DIKPENLLLDER probe by mass-spectrometric analysis relative to control
# T1 sequence (whole entry): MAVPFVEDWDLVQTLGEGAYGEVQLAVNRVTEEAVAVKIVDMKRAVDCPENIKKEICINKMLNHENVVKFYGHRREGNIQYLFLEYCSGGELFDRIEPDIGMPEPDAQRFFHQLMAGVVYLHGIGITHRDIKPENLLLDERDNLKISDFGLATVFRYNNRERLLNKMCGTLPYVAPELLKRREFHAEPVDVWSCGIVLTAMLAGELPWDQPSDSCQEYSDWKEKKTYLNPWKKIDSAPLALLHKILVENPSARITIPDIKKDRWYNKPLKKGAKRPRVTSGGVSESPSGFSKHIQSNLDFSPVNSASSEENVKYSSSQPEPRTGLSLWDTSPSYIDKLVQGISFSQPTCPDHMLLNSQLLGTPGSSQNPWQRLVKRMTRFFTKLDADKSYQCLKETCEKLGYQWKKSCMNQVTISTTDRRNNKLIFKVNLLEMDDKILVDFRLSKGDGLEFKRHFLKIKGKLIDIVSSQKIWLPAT
# [2] = biological target: Tyrosine-protein kinase Yes (Homo sapiens) (UniProt P07947); assay: Inhibition of YES in human SKCO1 cells at 1 uM after 4 hrs using biotin labeled QGAKFPIKWTAPEAALYGR probe by mass-spectrometric analysis relative to control
# Chain of Tyrosine-protein kinase Yes (Homo sapiens) (P07947 2-543 limits assumed): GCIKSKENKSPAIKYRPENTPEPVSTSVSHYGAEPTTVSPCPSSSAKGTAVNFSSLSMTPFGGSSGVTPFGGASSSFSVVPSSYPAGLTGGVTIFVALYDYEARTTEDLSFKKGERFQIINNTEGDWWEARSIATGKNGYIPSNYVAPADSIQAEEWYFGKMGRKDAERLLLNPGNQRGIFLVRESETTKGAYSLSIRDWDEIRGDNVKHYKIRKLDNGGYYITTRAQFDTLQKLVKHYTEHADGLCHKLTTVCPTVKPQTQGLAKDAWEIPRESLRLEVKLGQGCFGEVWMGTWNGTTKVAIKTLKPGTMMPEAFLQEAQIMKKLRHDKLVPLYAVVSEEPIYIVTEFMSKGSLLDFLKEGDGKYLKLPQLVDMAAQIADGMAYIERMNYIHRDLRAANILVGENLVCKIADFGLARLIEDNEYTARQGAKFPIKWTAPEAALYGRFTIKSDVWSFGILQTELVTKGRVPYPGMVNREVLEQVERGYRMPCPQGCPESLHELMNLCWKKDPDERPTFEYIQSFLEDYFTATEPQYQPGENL
# [3] = biological target: Mitogen-activated protein kinase kinase kinase kinase 1 (Homo sapiens) (UniProt Q92918); assay: Inhibition of HPK1 in human SKCO1 cells at 1 uM after 4 hrs using biotin labeled DIKGANILINDAGEVR probe by mass-spectrometric analysis relative to control
# Chain of Mitogen-activated protein kinase kinase kinase kinase 1 (Homo sapiens) (Q92918 whole entry, looked up): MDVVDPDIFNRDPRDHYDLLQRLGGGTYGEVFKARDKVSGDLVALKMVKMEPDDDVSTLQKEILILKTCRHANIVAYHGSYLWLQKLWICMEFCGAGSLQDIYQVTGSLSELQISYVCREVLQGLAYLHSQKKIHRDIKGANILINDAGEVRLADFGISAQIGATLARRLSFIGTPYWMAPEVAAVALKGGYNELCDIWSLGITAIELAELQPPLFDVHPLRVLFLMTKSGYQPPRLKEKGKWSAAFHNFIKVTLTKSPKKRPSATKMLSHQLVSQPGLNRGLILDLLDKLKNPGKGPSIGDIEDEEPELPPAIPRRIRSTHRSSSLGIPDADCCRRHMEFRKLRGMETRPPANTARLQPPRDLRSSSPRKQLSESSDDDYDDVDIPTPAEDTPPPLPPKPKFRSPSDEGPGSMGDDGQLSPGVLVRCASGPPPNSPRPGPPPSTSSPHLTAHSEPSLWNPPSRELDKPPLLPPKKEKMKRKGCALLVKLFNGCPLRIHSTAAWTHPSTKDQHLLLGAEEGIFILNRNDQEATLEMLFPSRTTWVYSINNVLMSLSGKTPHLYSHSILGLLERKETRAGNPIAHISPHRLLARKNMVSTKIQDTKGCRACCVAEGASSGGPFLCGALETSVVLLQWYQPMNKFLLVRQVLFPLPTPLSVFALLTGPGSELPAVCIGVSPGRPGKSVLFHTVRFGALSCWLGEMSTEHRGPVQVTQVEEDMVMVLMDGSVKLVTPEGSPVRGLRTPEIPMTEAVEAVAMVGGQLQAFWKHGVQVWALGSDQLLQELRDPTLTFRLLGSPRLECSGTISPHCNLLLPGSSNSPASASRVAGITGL
# [4] = biological target: T2, Mitogen-activated protein kinase kinase kinase kinase 3 (Homo sapiens) (UniProt Q8IVH8); assay: Inhibition of KHS2 in human SKCO1 cells at 1 uM after 4 hrs using biotin labeled NVNTGELAAIKVIK probe by mass-spectrometric analysis relative to control
# T2 sequence (whole entry): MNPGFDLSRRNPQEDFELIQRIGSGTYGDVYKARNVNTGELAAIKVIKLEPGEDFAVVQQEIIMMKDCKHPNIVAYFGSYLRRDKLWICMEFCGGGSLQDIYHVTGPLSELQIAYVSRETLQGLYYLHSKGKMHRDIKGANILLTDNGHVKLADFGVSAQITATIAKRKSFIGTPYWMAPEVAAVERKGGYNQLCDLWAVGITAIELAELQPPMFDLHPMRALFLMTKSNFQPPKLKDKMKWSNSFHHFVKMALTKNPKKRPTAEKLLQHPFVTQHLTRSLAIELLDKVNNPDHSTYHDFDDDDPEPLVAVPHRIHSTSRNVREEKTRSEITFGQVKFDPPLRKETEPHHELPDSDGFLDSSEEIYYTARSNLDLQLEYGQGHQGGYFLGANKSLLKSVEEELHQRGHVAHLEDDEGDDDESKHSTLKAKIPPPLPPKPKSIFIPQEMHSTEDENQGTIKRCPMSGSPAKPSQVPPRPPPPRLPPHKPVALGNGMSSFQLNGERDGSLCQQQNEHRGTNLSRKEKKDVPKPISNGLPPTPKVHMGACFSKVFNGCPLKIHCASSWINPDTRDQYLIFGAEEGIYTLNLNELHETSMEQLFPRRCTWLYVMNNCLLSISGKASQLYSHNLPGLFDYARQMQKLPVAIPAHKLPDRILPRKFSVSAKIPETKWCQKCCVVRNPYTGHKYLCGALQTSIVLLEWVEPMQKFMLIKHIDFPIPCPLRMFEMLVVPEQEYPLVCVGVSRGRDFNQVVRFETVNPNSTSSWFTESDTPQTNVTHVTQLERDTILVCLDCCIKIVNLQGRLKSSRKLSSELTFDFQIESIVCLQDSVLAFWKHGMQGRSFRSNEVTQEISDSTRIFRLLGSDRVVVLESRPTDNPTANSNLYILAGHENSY
# [5] = biological target: T3, Serine/threonine-protein kinase TAO3 (Homo sapiens) (UniProt Q9H2K8); assay: Inhibition of TAO3 in human SKCO1 cells at 1 uM after 4 hrs using biotin labeled DIKAGNILLTEPGQVK probe by mass-spectrometric analysis relative to control
# T3 sequence (whole entry): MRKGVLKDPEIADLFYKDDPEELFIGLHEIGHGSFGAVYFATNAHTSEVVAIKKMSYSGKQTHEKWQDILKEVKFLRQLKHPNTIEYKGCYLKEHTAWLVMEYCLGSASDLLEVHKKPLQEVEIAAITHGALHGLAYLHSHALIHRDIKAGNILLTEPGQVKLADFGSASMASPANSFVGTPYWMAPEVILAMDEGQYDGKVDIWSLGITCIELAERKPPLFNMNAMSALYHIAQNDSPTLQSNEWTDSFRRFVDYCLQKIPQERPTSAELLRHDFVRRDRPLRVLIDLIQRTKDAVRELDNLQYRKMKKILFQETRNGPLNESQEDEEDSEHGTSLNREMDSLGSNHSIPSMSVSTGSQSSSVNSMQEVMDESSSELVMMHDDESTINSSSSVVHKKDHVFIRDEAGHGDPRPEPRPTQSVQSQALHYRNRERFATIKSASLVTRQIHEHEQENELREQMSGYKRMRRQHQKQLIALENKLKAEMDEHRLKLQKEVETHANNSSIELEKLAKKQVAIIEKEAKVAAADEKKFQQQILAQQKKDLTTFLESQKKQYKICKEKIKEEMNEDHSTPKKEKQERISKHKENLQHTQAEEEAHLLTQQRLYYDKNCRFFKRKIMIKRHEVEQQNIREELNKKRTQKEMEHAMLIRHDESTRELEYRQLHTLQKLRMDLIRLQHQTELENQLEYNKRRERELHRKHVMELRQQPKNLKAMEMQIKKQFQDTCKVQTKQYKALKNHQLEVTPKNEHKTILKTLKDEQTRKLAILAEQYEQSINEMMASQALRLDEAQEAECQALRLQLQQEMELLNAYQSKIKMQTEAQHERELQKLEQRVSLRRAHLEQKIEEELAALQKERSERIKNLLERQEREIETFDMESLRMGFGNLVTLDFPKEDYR
# How it was run: (§1)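 Live SK-CO-1 cells exposed to compound at 1 μM or DMSO for 4 h (KiNativ). Lysates then labeled with lysine-reactive ATP/ADP-biotin probe, and probe-labeled kinase peptides quantified by mass spectrometry. Percent inhibition of probe-dependent recovery calculated relative to DMSO-treated cells.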
# [6] = biological target: Serine/threonine-protein kinase tousled-like 2 (Homo sapiens) (UniProt Q86UE8); assay: Inhibition of TLK2 in human SKCO1 cells at 1 uM after 4 hrs using biotin labeled YLNEIKPPIIHYDLKPGNILLVNGTACEIK probe by mass-spectrometric analysis relative to control; how it was run: as §1
# Chain of Serine/threonine-protein kinase tousled-like 2 (Homo sapiens) (Q86UE8 whole entry, looked up): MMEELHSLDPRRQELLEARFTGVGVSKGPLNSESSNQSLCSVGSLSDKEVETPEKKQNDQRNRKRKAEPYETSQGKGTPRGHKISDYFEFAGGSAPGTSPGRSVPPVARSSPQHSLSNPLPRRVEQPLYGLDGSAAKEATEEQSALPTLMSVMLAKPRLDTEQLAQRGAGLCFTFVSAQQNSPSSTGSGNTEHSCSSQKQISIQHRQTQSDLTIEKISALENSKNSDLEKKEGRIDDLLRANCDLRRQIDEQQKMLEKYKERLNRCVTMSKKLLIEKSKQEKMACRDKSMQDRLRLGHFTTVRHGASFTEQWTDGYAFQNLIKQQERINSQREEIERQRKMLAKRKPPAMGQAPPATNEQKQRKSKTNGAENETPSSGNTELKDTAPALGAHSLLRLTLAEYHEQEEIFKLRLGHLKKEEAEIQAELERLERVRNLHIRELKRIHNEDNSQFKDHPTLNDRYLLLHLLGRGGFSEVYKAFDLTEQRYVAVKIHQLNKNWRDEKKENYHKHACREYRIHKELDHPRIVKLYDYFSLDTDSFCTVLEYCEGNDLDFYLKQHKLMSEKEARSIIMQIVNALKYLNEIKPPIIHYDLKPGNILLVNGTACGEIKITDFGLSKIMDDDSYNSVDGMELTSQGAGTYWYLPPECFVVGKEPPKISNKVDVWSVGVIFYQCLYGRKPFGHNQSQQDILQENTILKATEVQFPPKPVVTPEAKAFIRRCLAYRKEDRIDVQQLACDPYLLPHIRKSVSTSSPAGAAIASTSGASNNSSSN
SMILES,inhibition [1],inhibition [2],inhibition [3],inhibition [4],inhibition [5],inhibition [6]
C=CC(=O)Nc1ccccc1Nc1nc(Nc2ccc(N3CCN(C)CC3)cc2)ncc1Cl,53.8%,50.5%,34.9%,42.4%,13.1%,-2.7%
COc1cc(O)c2c(c1)/C=C/C[C@H](O)[C@H](O)C(=O)/C=C\C[C@H](C)OC2=O,40.2%,8.5%,77.3%,3.1%,39.4%,-1.8%
C=CC(=O)Nc1ccccc1Oc1nc(Nc2cnn(CCOC)c2)ncc1Cl,48.8%,-0.9%,72.6%,-7.5%,9.6%,3.8%
